Calls of active or inactive are those of the source. No cut-off for these calls is given here.
Key:
[1] = Insulinotropic activity in rat RIN5F cells assessed as glucose dependent insulin secretion per ug of total protein at 0.1 uM; format: functional
How it was run: (§1)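 RIN5F cells seeded at 0.2×10^6 per well and grown overnight to 80% confluence. Preincubated 40 min in Krebs-Ringer Hepes buffer (1.1 mM glucose, 0.5% BSA, pH 7.4). Then exposed 30 min at 37 °C to compound with 16.7 mM glucose. Supernatant insulin by rat insulin ELISA, normalized to total protein (pg/μg/h). n = 3, mean ± SD.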

[2] = Insulinotropic activity in rat RIN5F cells assessed as glucose dependent insulin secretion per ug of total protein at 1 uM; format: functional; how it was run: as §1
[3] = Insulinotropic activity in rat RIN5F cells assessed as glucose dependent insulin secretion per ug of total protein at 10 uM; format: functional; how it was run: as §1
[4] = Insulinotropic activity in rat RIN5F cells assessed as insulin secretion per ug of total protein at 0.1 uM; format: functional
How it was run: (§2)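 RIN5F cells seeded at 0.2×10^6 per well, grown overnight to 80% confluence, then preincubated 40 min in Krebs-Ringer Hepes buffer (1.1 mM glucose, 0.5% BSA, pH 7.4). Incubated 30 min at 37 °C with compound in the absence of glucose (0 mM). Secreted insulin by rat insulin ELISA, normalized to total protein (pg/μg/h). n = 3, mean ± SD.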

[5] = Insulinotropic activity in rat RIN5F cells assessed as insulin secretion per ug of total protein at 1 uM; format: functional; how it was run: as §2
[6] = Insulinotropic activity in rat RIN5F cells assessed as insulin secretion per ug of total protein at 10 uM; format: functional; how it was run: as §2
Mus musculus [7] = assay: Antidiabetic activity in ip dosed overnight fasted C57BL/6J mouse assessed as serum insulin level by ELISA; format: functional, organism-based
How it was run: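 Male C57BL/6J mice (8–12 weeks, 25–30 g), randomized into groups of n = 6 by fed glucose and fasted overnight. Single ip dose of 1, 10 or 100 μM/kg/10 mL, suspended in normal saline (saline vehicle control). Retro-orbital blood taken under light ether at 30 min. Serum stored at -70 °C, then assayed by rat/mouse insulin ELISA. Mean ± SEM.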

Mus musculus [8] = assay: Antidiabetic activity in overnight fasted C57BL/6J mouse assessed as reduction in serum glucose level at 1 uM to 100 uM, ip after 120 mins; format: functional, organism-based
How it was run: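 Male C57BL/6J mice (8–12 weeks, 25–30 g), n = 6 per group, fasted overnight. Single ip dose of 1, 10 or 100 μM/kg/10 mL in saline (saline vehicle control). Retro-orbital blood under light ether at 0, 30, 60 and 120 min. Serum glucose by GOD/POD method, duplicate samples. Baseline-corrected curves and 0–120 min AUC; mean ± SEM.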

Mus musculus [9] = assay: Antidiabetic activity in overnight fasted C57BL/6J mouse assessed as reduction in serum glucose level at 1 uM to 100 uM, ip after 30 mins; format: functional, organism-based
How it was run: (§3)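 Male C57BL/6J mice (8–12 weeks, 25–30 g, bred in-house) randomized into groups (n = 6) by fed glucose, fasted overnight with water ad libitum. Compounds suspended in normal saline given ip at 1, 10 and 100 μM/kg/10 mL right after 0 min bleed. Retro-orbital blood under light ether at 0, 30, 60, 120 min; serum glucose by GOD/POD method, duplicate samples; mean ± SEM.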

Mus musculus [10] = assay: Antidiabetic activity in overnight fasted C57BL/6J mouse assessed as reduction in serum glucose level at 1 uM to 100 uM, ip after 60 mins; format: functional, organism-based; how it was run: as §3

SMILES	Activity [1] [pg/h]	Activity [2] [pg/µg/h]	Activity [3] [pg/h]	other results
Clc1cnc2[nH]c(Cc3ccccc3)c(C3=NCCN3)c2c1	14.4	18.3	31.9	
c1cnc2sc(C3CCCCC3)c(C3=NCCN3)c2c1	12.6	14.7	28.1	
c1ccc(Cc2[nH]c3ncccc3c2C2=NCCN2)cc1	14.8	18.2	32.6	
Clc1cnc2[nH]c(-c3ccccc3)c(C3=NCCN3)c2c1	18.2	25.5	39.2	
Clc1cnc2[nH]cc(C3=NCCN3)c2c1	12.4	15.2	29.6	
CCCCNC(=O)NS(=O)(=O)c1ccc(C)cc1 [TOLBUTAMIDE]	20		35.2	Activity [4]: 19.7 pg/h; Activity [5]: 20.7 pg/h; Activity [6]: 34.4 pg/h
Cc1[nH]c2ncc(Cl)cc2c1C1=NCCN1	19.3	27.7	41.7	Activity (Mus musculus [7]): Dose-dependent effect; Activity (Mus musculus [8]): Active
c1ccc(-c2[nH]c3ncccc3c2C2=NCCN2)cc1	14.1	18.1	32.5	
c1cnc2scc(C3=NCCN3)c2c1	12.2	14.2	28.2	
Cc1[nH]c2ncccc2c1C1=NCCN1	14.9	18	32.4	
Clc1cnc2scc(C3=NCCN3)c2c1	12.6	15	29	
Cc1sc2ncc(Cl)cc2c1C1=NCCN1	19.2	27.5	41.5	Activity (Mus musculus [7]): Dose-dependent effect; Activity (Mus musculus [8]): Active
Clc1cnc2sc(C3CCCCC3)c(C3=NCCN3)c2c1	12.9	15.1	28.7	
Cc1sc2ncccc2c1C1=NCCN1	14.5	18.9	31.8	
CCc1[nH]c2ncccc2c1C1=NCCN1	13.3	16.4	29.1	
CCc1sc2ncc(Cl)cc2c1C1=NCCN1	18.5	26.5	39.8	
Clc1cnc2[nH]c(C3CCCCC3)c(C3=NCCN3)c2c1	12.6	15	28.9	
c1ccc(-c2sc3ncccc3c2C2=NCCN2)cc1	14.7	18	31.9	
c1cnc2[nH]c(C3CCCCC3)c(C3=NCCN3)c2c1	12.4	14.3	28	
Cc1[nH]c2ccc(Cl)cc2c1C1=NCCN1	16.3	22.4	36.5	Activity (Mus musculus [9]): Active; Activity (Mus musculus [10]): Active
Clc1cnc2sc(-c3ccccc3)c(C3=NCCN3)c2c1	18	25.4	39	
c1ccc(Cc2sc3ncccc3c2C2=NCCN2)cc1	14.4	18.8	31.6	
Clc1cnc2sc(Cc3ccccc3)c(C3=NCCN3)c2c1	13.9	18.2	31.9	
CCc1[nH]c2ncc(Cl)cc2c1C1=NCCN1	18.9	26.1	39.9	
c1cnc2[nH]cc(C3=NCCN3)c2c1	12.1	14.1	28	
CCc1sc2ncccc2c1C1=NCCN1	13	15.5	29.1	
